Data as given in ChEMBL document CHEMBL3108771, “Crystal Structures of PI3Kα Complexed with PI103 and Its Derivatives: New Directions for Inhibitors Design” (ACS Med Chem Lett, 2014).

Tests used:
[1] = molecular target: T1, Phosphatidylinositol 4,5-bisphosphate 3-kinase catalytic subunit alpha isoform (Homo sapiens, UniProt P42336); experiment: Inhibition of N-terminal His-6-tagged full length human PI3Kalpha expressed in baculovirus-infected sf9 cells after 30 mins by TR-FRET assay
How it was run: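 IC50 is the mean of at least three independent experiments, each run in duplicate. Typical variation was below 20%.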

[2] = test system: Phosphatidylinositol 4,5-bisphosphate 3-kinase catalytic subunit alpha isoform (Homo sapiens), P42336 [D810A]; experiment: Ratio of PI103 IC50 to compound IC50 for full length human PI3Kalpha D810A mutant
How it was run: (§1)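 Inhibitor IC50s were determined against wild-type PI3Kα and the M772A, D810A and Y836A mutants. The mutants were expressed and purified in-house. […] Fold change is the PI103 IC50 divided by the compound IC50 on the same enzyme form.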

[3] = test system: Phosphatidylinositol 4,5-bisphosphate 3-kinase catalytic subunit alpha isoform (Homo sapiens), P42336 [Y836A]; experiment: Ratio of PI103 IC50 to compound IC50 for full length human PI3Kalpha Y836A mutant; how it was run: as §1
[4] = molecular target: T1, Phosphatidylinositol 4,5-bisphosphate 3-kinase catalytic subunit alpha isoform; experiment: Ratio of PI103 IC50 to compound IC50 for full length human PI3Kalpha; how it was run: as §1
[5] = test system: Phosphatidylinositol 4,5-bisphosphate 3-kinase catalytic subunit alpha isoform (Homo sapiens), P42336 [M772A]; experiment: Ratio of PI103 IC50 to compound IC50 for full length human PI3Kalpha M772A mutant; how it was run: as §1
[6] = molecular target: Phosphatidylinositol 4,5-bisphosphate 3-kinase catalytic subunit alpha isoform (Homo sapiens, UniProt P42336, D810A); experiment: Inhibition of GST-tagged full length human PI3Kalpha D810A mutant expressed in baculovirus-infected sf9 cells after 30 mins by TR-FRET assay
How it was run: (§2)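 Each mutant PI3Kα was expressed and purified in-house. IC50 is the mean of at least three independent experiments, each run in duplicate.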

[7] = molecular target: Phosphatidylinositol 4,5-bisphosphate 3-kinase catalytic subunit alpha isoform (Homo sapiens, UniProt P42336, Y836A); experiment: Inhibition of GST-tagged full length human PI3Kalpha Y836A mutant expressed in baculovirus-infected sf9 cells after 30 mins by TR-FRET assay; how it was run: as §2
[8] = molecular target: Phosphatidylinositol 4,5-bisphosphate 3-kinase catalytic subunit alpha isoform (Homo sapiens, UniProt P42336, M772A); experiment: Inhibition of GST-tagged full length human PI3Kalpha M772A mutant expressed in baculovirus-infected sf9 cells after 30 mins by TR-FRET assay; how it was run: as §2
Sequence of Phosphatidylinositol 4,5-bisphosphate 3-kinase catalytic subunit alpha isoform (Homo sapiens, UniProt P42336, M772A) (P42336 whole entry M772A, canonical isoform): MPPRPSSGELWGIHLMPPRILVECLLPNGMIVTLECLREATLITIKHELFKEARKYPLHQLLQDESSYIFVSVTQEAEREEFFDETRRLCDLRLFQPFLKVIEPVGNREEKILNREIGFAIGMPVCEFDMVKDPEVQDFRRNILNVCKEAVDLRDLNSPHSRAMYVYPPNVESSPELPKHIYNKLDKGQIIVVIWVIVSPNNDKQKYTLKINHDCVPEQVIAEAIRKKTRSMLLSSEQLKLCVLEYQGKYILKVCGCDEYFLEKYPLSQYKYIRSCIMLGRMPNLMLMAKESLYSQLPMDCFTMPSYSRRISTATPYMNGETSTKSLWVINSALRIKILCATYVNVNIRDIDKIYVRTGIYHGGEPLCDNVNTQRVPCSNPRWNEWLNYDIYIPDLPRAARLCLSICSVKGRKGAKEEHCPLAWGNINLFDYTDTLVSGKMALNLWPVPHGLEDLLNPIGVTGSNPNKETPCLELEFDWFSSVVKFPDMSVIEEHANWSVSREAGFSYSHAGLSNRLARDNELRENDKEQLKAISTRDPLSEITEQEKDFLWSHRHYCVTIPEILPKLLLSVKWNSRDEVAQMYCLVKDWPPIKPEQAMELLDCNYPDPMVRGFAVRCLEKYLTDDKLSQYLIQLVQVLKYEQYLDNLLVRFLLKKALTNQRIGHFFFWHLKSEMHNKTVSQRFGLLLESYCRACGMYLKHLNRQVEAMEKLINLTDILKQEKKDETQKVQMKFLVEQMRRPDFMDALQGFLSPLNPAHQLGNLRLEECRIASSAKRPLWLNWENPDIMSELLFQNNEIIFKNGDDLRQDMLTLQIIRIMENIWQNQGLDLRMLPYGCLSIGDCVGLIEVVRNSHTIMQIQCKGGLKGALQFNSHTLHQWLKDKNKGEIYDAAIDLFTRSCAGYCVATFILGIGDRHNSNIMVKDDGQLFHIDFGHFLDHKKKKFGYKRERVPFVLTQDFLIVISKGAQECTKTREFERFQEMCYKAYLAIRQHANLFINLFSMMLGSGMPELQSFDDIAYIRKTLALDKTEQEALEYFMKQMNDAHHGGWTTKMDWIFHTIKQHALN

T1 sequence (P42336 whole entry, canonical isoform): as the sequence (P42336 whole entry M772A, canonical isoform) above, with A772M counted along it
Sequence of Phosphatidylinositol 4,5-bisphosphate 3-kinase catalytic subunit alpha isoform (Homo sapiens), P42336 [M772A] (P42336 whole entry M772A, canonical isoform): as the sequence (P42336 whole entry M772A, canonical isoform) above
Sequence of Phosphatidylinositol 4,5-bisphosphate 3-kinase catalytic subunit alpha isoform (Homo sapiens), P42336 [Y836A] (P42336 whole entry Y836A, canonical isoform): as the sequence (P42336 whole entry M772A, canonical isoform) above, with A772M, Y836A counted along it
Sequence of Phosphatidylinositol 4,5-bisphosphate 3-kinase catalytic subunit alpha isoform (Homo sapiens, UniProt P42336, Y836A) (P42336 whole entry Y836A, canonical isoform): as the sequence (P42336 whole entry M772A, canonical isoform) above, with A772M, Y836A counted along it
Sequence of Phosphatidylinositol 4,5-bisphosphate 3-kinase catalytic subunit alpha isoform (Homo sapiens), P42336 [D810A] (P42336 whole entry D810A, canonical isoform): as the sequence (P42336 whole entry M772A, canonical isoform) above, with A772M, D810A counted along it
Sequence of Phosphatidylinositol 4,5-bisphosphate 3-kinase catalytic subunit alpha isoform (Homo sapiens, UniProt P42336, D810A) (P42336 whole entry D810A, canonical isoform): as the sequence (P42336 whole entry M772A, canonical isoform) above, with A772M, D810A counted along it

SMILES | IC50 [1] [nM] | other results
Oc1cc(Br)cc(-c2nc(N3CCOCC3)c3oc4ncccc4c3n2)c1 | 1210 | –
Oc1cc(O)cc(-c2nc(N3CCOCC3)c3oc4ncccc4c3n2)c1 | 5.9 | Ratio IC50 [2]: 1.2; Ratio IC50 [3]: 5.7; Ratio IC50 [4]: 3; Ratio IC50 [5]: 19.4; IC50 [6]: 61.3 nM; IC50 [7]: 140 nM; IC50 [8]: 53.4 nM
Oc1cc(-c2nc(N3CCOCC3)c3oc4ncccc4c3n2)cc(C(F)(F)F)c1 | > 10000 | –
O=[N+]([O-])c1cc(O)cc(-c2nc(N3CCOCC3)c3oc4ncccc4c3n2)c1 | > 10000 | –
Nc1cc(O)cc(-c2nc(N3CCOCC3)c3oc4ncccc4c3n2)c1 | 20.6 | –
Oc1cc(Cl)cc(-c2nc(N3CCOCC3)c3oc4ncccc4c3n2)c1 | 990 | –
Oc1cc(F)cc(-c2nc(N3CCOCC3)c3oc4ncccc4c3n2)c1 | 40.9 | –
Cc1cc(O)cc(-c2nc(N3CCOCC3)c3oc4ncccc4c3n2)c1 | > 10000 | –
